Ec RNAP inh: blocks E. coli RNA polymerase transcription; 0.2% of 62,000 active; inhibition, %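 (tested at 10 µM)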; fluorescence transcription assay; in the data active = inhibition above about 20%
AP complement: alternative pathway complement inhibition, orthogonal assay | inhibition, % at 5 µM | 0.08% of 62,000 active | Human serum alternative complement pathway, LPS-coated ELISA, C3 deposition; tested in compound mixtures | AID 1235;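 active = inhibition above 30% in each of the two pooled mixtures holding the compound, so the lower value exceeds 30%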
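Medium: diluted human serum in Mg2+-EGTA GVB++. Assay system: human serum complement alternative pathway, C3 deposition onto LPS. Also added: Plate-bound LPS. Technique: Anti-C3 ELISA, OD 450 nm. Measure: percent inhibition. Incubation: 1 h at 37 °C. Dosing: 5 µM each compound, pools of ten, 50 µM per pool.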
CatS block: human cathepsin S inhibition | recombinant cathepsin S, AMC dipeptide fluorescence, pooled mixtures | inhibition, %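 (tested at 5 µM per compound within 10-compound mixtures)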 | 0.06% of 62,000 active | AID 501; in the data active = inhibition above about 32%, passing the limit was not always enough
CatL block: inhibitors of human cathepsin L. inhibition, %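 (tested at 10 µM)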. purified cathepsin L, fluorogenic substrate, fluorescence. AID 460. 0.17% of 58,000 active. P07711; in the data active = inhibition above about 45%
CatB block: blocks human cathepsin B protease activity. purified cathepsin B, fluorogenic substrate, fluorescence. P07858. 0.1% of 63,000 active. AID 453. inhibition, %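 (tested at 10 µM)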; in the data active = inhibition above about 21%
CatB mix inh: human cathepsin B inhibition by mixtures; P07858; Purified cathepsin B, AMC dipeptide fluorescence, compound mixtures; inhibition, %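 (ten-compound pools at 5 µM per compound and 50 µM total)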; 0.06% of 62,000 active; in the data active = inhibition above about 22%, passing the limit was not always enough
Hits are given with their value. Shown are actives, neighbours in structure and some others; about 0.51% of the full set was active somewhere.

Screening C=CCN1CCN(C(c2ccccc2)c2nnnn2CCC(C)C)CC1 (stereo not given) returned Ec RNAP inh inactive, AP complement inactive, CatS block inactive, CatL block inactive, CatB block inactive and CatB mix inh inactive.
Screening Cc1csc2ncc(C(=O)Nc3ccon3)c(=O)n12 returned Ec RNAP inh 23.5, AP complement inactive, CatS block inactive, CatL block inactive, CatB block inactive and CatB mix inh inactive.
CCc1ccc(O)c(N=Cc2ccccc2O)c1 was read as Ec RNAP inh 27.4, AP complement inactive, CatS block inactive, CatL block inactive, CatB block inactive and CatB mix inh inactive.
Cn1ncc2c(NCc3ccccc3)ncnc21 was read as Ec RNAP inh inactive, AP complement inactive, CatS block inactive, CatL block inactive, CatB block inactive and CatB mix inh inactive.
`COCCNC(=O)C(c1ccccc1)N(C(=O)Cn1nnc2ccccc21)c1cccnc1` (stereo not given) gave Ec RNAP inh inactive, AP complement inactive, CatS block inactive, CatB block inactive and CatB mix inh inactive.
COCCNC(=O)C(c1cccc(OC)c1)N(C(=O)Cn1nnc2ccccc21)c1cccnc1 (stereo not given) was read as Ec RNAP inh inactive, AP complement inactive, CatS block inactive, CatL block inactive, CatB block 23.0 and CatB mix inh inactive.
Screening Cc1cccc(NC(=O)c2cnc3scc(C)n3c2=O)c1 returned Ec RNAP inh inactive, AP complement inactive, CatS block inactive, CatL block inactive, CatB block inactive and CatB mix inh inactive.
For CC(C)C(c1nnnn1C1CCCC1)N1CCCc2ccccc21 (stereo not given) the results were Ec RNAP inh inactive, AP complement inactive, CatS block 32.5, CatL block inactive, CatB block inactive and CatB mix inh inactive.
Screening O=C1c2ccccc2C(O)(Cc2ccccc2)N1CCCN1CCOCC1 (stereo not given) returned Ec RNAP inh inactive, AP complement inactive, CatS block inactive, CatL block inactive, CatB block inactive and CatB mix inh inactive.
For COc1ccccc1N=Cc1nc(-c2ccccc2)oc1OC(C)=O the results were Ec RNAP inh inactive, AP complement inactive, CatS block inactive, CatL block inactive, CatB block 40.6 and CatB mix inh 32.8.
Screening Cn1ncc2c(Nc3ccc4ccccc4c3)ncnc21 returned Ec RNAP inh 21.1, AP complement inactive, CatS block inactive, CatB block inactive and CatB mix inh inactive.
Screening O=C(CNC(=O)c1ccco1)OCN1C(=O)c2ccccc2C1=O returned Ec RNAP inh inactive, AP complement inactive, CatS block inactive, CatL block inactive, CatB block 21.5 and CatB mix inh 25.2.
Screening CC1CN(C(=O)Cc2ccc(-c3ccccc3)cc2)CC(C)O1 (stereo not given) returned Ec RNAP inh inactive, AP complement inactive, CatS block inactive, CatL block inactive, CatB block inactive and CatB mix inh inactive.
For CC(Cc1ccc(O)c(O)c1)C(C)Cc1ccc(O)c(O)c1 (stereo not given) the results were Ec RNAP inh 50.7, AP complement inactive, CatS block inactive, CatL block inactive, CatB block inactive and CatB mix inh inactive.
Screening CCCn1c(=O)n(C)c(=O)c2c3oc(=O)c(NC(=O)c4ccc(F)cc4)cc3[nH]c21 returned Ec RNAP inh inactive, AP complement inactive, CatS block inactive, CatL block inactive, CatB block inactive and CatB mix inh inactive.
`Cc1nnc(SCc2nnc(-c3ccccc3Br)o2)n1-c1ccccc1` gave Ec RNAP inh inactive, AP complement inactive, CatS block inactive, CatL block 81.6, CatB block inactive and CatB mix inh inactive.
O=C(CSc1nc2ccccc2[nH]1)NCCN1CCCCC1 was read as Ec RNAP inh inactive, AP complement inactive, CatS block inactive, CatL block 52.2, CatB block inactive and CatB mix inh inactive.
For CC(=NCc1ccco1)c1c(O)n(C2CCCCC2)c(=O)[nH]c1=O the results were Ec RNAP inh inactive, AP complement inactive, CatS block inactive, CatL block inactive, CatB block inactive and CatB mix inh inactive.
For Cc1nnc(SCc2nnc(-c3ccc(Cl)cc3)o2)n1-c1ccccc1 the results were Ec RNAP inh inactive, AP complement inactive, CatS block inactive, CatL block inactive, CatB block inactive and CatB mix inh inactive.
For CC(=NCc1ccco1)c1c(C)[nH]n(-c2nc3ccccc3s2)c1=O the results were Ec RNAP inh inactive, AP complement inactive, CatS block 46.0, CatL block inactive, CatB block inactive and CatB mix inh inactive.
For CC(C)c1nc2cc3ccccc3cc2[nH]1 the results were Ec RNAP inh inactive, AP complement inactive, CatS block inactive, CatL block inactive, CatB block inactive and CatB mix inh inactive.
For O=C(NCc1ccccc1)c1ccc(COCC(F)(F)F)o1 the results were Ec RNAP inh inactive, AP complement inactive, CatS block inactive, CatL block inactive, CatB block inactive and CatB mix inh inactive.
For O=C1c2ccccc2C(O)(Cc2ccccc2)N1C1CCCCC1 (stereo not given) the results were Ec RNAP inh inactive, AP complement inactive, CatS block inactive, CatL block 104.5, CatB block inactive and CatB mix inh inactive.
O=C(COC(=O)c1cc(S(=O)(=O)N2CCCCC2)ccc1N1CCOCC1)NC1CCCCC1 was read as Ec RNAP inh inactive, AP complement inactive, CatS block inactive, CatL block inactive, CatB block inactive and CatB mix inh inactive.
Screening CC/C(=C\C(=O)c1cccnc1)Nc1ccc(C)c(C)c1 returned Ec RNAP inh inactive, AP complement inactive, CatS block inactive, CatL block inactive, CatB block inactive and CatB mix inh inactive.
For O=C(CSc1ncn[nH]1)Nc1ccc(Cl)c(Cl)c1 the results were Ec RNAP inh inactive, AP complement inactive, CatS block inactive, CatL block inactive, CatB block inactive and CatB mix inh inactive.
For CCC(C(=O)O)n1nnc(-c2ccc(-c3ccc(OC)cc3)cc2)n1 (stereo not given) the results were Ec RNAP inh inactive, AP complement inactive, CatS block inactive, CatL block 65.7, CatB block inactive and CatB mix inh inactive.
Screening CC(C)Cc1ccc(C(C)C(=O)O)cc1 (stereo not given) returned Ec RNAP inh inactive, AP complement inactive, CatS block inactive, CatL block inactive, CatB block inactive and CatB mix inh inactive.
`Cc1ccc(OCC(=O)Nc2ccc(N3CCCC3)cc2)cc1C` gave Ec RNAP inh inactive, AP complement inactive, CatS block inactive, CatL block 60.9, CatB block inactive and CatB mix inh inactive.
For CCN(CC)CC(=O)Nc1cc(C)c2c(=O)oc3ccccc3c2n1 the results were Ec RNAP inh inactive, AP complement inactive, CatS block inactive, CatB block inactive and CatB mix inh inactive.
Screening CC(C)(C)C(=O)/C=C(\N)c1ccncc1 returned Ec RNAP inh inactive, AP complement 40.4, CatS block inactive, CatL block inactive, CatB block inactive and CatB mix inh inactive.

Compound activity deposited in PubChem BioAssay by PCMD.
